Test results from ChEMBL document CHEMBL1149615, “Design, synthesis, and biological evaluation of LNA nucleosides as adenosine A3 receptor ligands” (Bioorg Med Chem, 2007).

Key:
Type in all cases: functional
[1] = molecular target: T1, Adenosine receptor A3 (Homo sapiens, UniProt P0DMS8); assay: (§1) Antagonist activity at human adenosine A3 receptor after 15 to 30 mins
T1 sequence (P0DMS8 whole entry): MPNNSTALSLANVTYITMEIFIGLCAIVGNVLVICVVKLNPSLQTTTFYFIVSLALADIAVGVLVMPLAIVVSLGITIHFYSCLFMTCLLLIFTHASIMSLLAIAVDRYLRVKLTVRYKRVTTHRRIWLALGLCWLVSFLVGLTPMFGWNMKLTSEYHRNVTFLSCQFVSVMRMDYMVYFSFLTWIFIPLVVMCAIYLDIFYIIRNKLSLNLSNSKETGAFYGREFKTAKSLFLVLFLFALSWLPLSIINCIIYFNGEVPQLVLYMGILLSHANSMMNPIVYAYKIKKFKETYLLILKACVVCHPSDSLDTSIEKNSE

[2] = molecular target: T1, Adenosine receptor A3; assay: Agonist activity at human adenosine A3 receptor after 15 to 30 mins
How it was run: (§2)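 AequoScreen cells expressing recombinant human A3 receptor and Gα16 were cultured at least one week, harvested with PBS-EDTA, and loaded overnight at room temperature with coelenterazine H in DMEM-F12 with 0.1% BSA. Cells were injected onto compound and aequorin luminescence was read. Duplicates at 100 µM–0.01 nM (eight concentrations) were normalised to saturating (EC100) IB-MECA to give EC50.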

[3] = molecular target: T2, Adenosine receptor A3 (Homo sapiens) (UniProt P0DMS8); assay: as §1
T2 sequence (whole entry): T1 sequence (P0DMS8 whole entry)

[4] = molecular target: T3, Adenosine receptor A1 (Homo sapiens, UniProt P30542); assay: Agonist activity at human adenosine A1 receptor
T3 sequence (P30542 whole entry): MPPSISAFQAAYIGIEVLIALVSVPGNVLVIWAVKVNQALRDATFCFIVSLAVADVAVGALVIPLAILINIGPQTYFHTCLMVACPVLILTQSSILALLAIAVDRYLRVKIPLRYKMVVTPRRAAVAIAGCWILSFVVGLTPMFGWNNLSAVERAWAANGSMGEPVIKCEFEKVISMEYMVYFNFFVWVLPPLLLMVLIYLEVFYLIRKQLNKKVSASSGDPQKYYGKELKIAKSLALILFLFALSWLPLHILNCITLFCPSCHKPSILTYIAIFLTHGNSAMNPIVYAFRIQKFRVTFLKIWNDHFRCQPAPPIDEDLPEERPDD
How it was run: (§3)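 Clones coexpressing mitochondrial apoaequorin and Gα16 were collected in PBS with 5 mM EDTA. They were loaded with 5 µM coelenterazine H for 4 h at room temperature, washed, and mixed with compound, and aequorin light was recorded for 30 s. Duplicates at eight concentrations from 3000 to 1 nM were fitted by sigmoidal nonlinear regression and expressed as percent of agonist response.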

[5] = molecular target: T3, Adenosine receptor A1; assay: Antagonist activity at human adenosine A1 receptor; how it was run: as §3
[6] = molecular target: T2, Adenosine receptor A3 (Homo sapiens); assay: Agonist activity at human adenosine A3 receptor after 15 to 30 mins relative to IB-MECA; how it was run: as §2

IC50 [1] [µM] | EC50 [2] [µM] | Imax [3] [%] | EC50 [4] [µM] | IC50 [5] [µM] | Emax [6] [%] | SMILES
> 100 | > 100 | – | – | – | – | Nc1ncnc2c1ncn2[C@@H]1O[C@@]2(CO)CO[C@@H]1[C@@H]2O
0.0017 | > 100 | 100 | > 3 | > 3 | – | CO[C@@H]1[C@H](O)[C@@H](CO)O[C@H]1n1cnc2c(NCc3cccc(I)c3)ncnc21
0.015 | > 100 | 100 | > 3 | > 3 | – | CO[C@@H]1[C@H](O)[C@@H](CO)O[C@H]1n1cnc2c(N)ncnc21
– | 0.453 | – | – | – | 100 | CNC(=O)[C@H]1O[C@@H](n2cnc3c(N)ncnc32)[C@H](OC)[C@@H]1O
0.0082 | > 100 | 100 | > 3 | > 3 | – | OC[C@@]12CN[C@@H]([C@H](n3cnc4c(NCc5cccc(I)c5)ncnc43)O1)[C@@H]2O
> 100 | > 100 | – | – | – | – | CNC(=O)[C@@]12CO[C@@H]([C@H](n3cnc4c(N)ncnc43)O1)[C@@H]2O
– | > 100 | 100 | > 3 | > 3 | – | CNC(=O)[C@@]12CN[C@@H]([C@H](n3cnc4c(NCc5cccc(I)c5)ncnc43)O1)[C@@H]2O
0.15 | > 100 | 100 | – | – | – | OC[C@@]12CO[C@@H]([C@H](n3cnc4c(NCc5cccc(I)c5)ncnc43)O1)[C@@H]2O
– | 0.0019 | – | > 3 | > 3 | 100 | CNC(=O)[C@H]1O[C@@H](n2cnc3c(NCc4cccc(I)c4)ncnc32)[C@H](OC)[C@@H]1O
> 100 | > 100 | – | – | – | – | CNC(=O)[C@@]12CO[C@@H]([C@H](n3cnc4c(NCc5cccc(I)c5)ncnc43)O1)[C@@H]2O

SMILES | IC50 [1] [µM] | EC50 [2] [µM] | Imax [3] [%] | EC50 [4] [µM] | IC50 [5] [µM] | Emax [6] [%]
CNC(=O)[C@@]12CN[C@@H]([C@H](n3cnc4c(N)ncnc43)O1)[C@@H]2O | 0.17 | > 100 | 100 | – | – | –
Nc1ncnc2c1ncn2[C@@H]1O[C@@]2(CO)CN[C@@H]1[C@@H]2O | > 100 | > 100 | – | – | – | –
